We go through three molecules from ChEMBL document CHEMBL5712081, “Signaling function of PRC2 is essential for TCR-driven T cell responses” (J Exp Med, 2018).

The test system of assay [1] is CD4+ T cell. As to the kind of experiment: Down-regulation of Erk phosphorylation in TCR-triggered human CD4+ T cell by Western blotting analysis. Format: functional, cell-based. In outline: (§1)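 Purified CD4+ T cells in DMSO or inhibitor were coated with 10 μg/ml anti-CD3 and 2.5 μg/ml anti-CD28 on ice for 20 min. They were cross-linked with 20 μg/ml anti-hamster IgG for 2 or 10 min at 37°C, then lysed in 0.5% NP-40 buffer. pErk1/2 (T202/Y204) was read by Western blot and normalized to total Erk. Three independent experiments.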

Assay [2] has as its system CD4+ T cell. As to the kind of experiment: Down-regulation of Mek1/2 at S217/221 phosphorylation in TCR-triggered human CD4+ T cell at 10 uM by Western blotting analysis. Format: functional, cell-based. In short, it runs like this:
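CD4+ T cells in DMSO or 10 µM inhibitor were stimulated with anti-CD3 plus anti-CD28 antibodies. pMek1/2 (S217/221) was measured by Western blot and normalized to total Mek1. Three independent experiments.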

The target in assay [3] is Histone-lysine N-methyltransferase EZH2 (Homo sapiens) (UniProt Q15910). As to the kind of experiment: Inhibition of EZH2 (unknown origin) at 45 nM.
The subject of assay [4] is CD4+ T cell. Briefly: Effect on Erk phosphorylation in TCR-triggered human CD4+ T cell at 10 uM by Western blotting analysis. It counts as functional, cell-based. In short, it runs like this: as §1
Assay [5] has as its target T1, Histone-lysine N-methyltransferase EZH1 (Homo sapiens) (UniProt Q92800).
T1 sequence (whole entry): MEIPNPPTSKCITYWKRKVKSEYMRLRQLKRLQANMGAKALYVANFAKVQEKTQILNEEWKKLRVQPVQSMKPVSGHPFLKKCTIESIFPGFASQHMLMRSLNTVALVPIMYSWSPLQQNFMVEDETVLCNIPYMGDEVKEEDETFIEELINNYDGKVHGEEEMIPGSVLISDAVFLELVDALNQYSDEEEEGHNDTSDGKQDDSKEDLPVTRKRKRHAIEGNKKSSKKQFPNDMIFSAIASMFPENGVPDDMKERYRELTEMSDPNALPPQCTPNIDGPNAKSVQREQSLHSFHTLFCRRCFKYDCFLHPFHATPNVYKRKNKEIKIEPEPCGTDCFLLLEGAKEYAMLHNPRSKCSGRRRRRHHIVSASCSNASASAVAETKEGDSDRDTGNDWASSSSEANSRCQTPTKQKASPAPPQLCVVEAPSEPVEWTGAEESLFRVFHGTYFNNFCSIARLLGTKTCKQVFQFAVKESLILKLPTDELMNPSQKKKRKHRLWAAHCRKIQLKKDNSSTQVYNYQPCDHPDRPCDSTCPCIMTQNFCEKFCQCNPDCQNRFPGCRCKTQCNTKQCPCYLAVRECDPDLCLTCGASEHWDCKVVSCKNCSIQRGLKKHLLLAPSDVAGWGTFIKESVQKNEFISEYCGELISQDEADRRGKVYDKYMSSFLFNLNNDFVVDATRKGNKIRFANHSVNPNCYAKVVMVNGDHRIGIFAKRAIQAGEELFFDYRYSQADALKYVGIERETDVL
Briefly: Inhibition of EZH1 (unknown origin) at 2 nM.

For assay [6], the system named is CD4+ T cell. Briefly: Down-regulation of Erk phosphorylation in human CD4+ T cell upto 50 uM in the presence of PMA by Western blotting analysis. It counts as functional, cell-based. In short, it runs like this: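 Purified CD4+ T cells in DMSO or inhibitor were given prewarmed medium with 5 ng/ml PMA for 10 min at 37°C and lysed in 0.5% NP-40 buffer. pErk1/2 (T202/Y204) was detected by Western blot and normalized to total Erk1/2. Three independent experiments.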

The test system of assay [7] is Mus musculus. As to the kind of experiment: Antiinflammatory activity in Foxp3-DTR expressing C57BL/6 autoimmune mouse model assessed as decrease in B-cells at 150 mg/kg after 8 days of Dtx treatment for 5 days. Format: functional, organism-based. The note with it: time 5.0 day. In short, it runs like this: (§2)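 Foxp3-DTR mice were depleted of Treg cells by DTx injection. They received 150 mg/kg inhibitor either together with DTx or starting on day 8 after DTx began. Total cells and T cells, B cells, granulocytes and macrophages in secondary lymphoid organs were counted.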

Assay [8] deals with T2, Histone-lysine N-methyltransferase EZH1 (Homo sapiens, UniProt Q92800).
T2 sequence (Q92800 whole entry): T1 sequence (whole entry)
Briefly: Inhibition of human EZH1.

The test system of assay [9] is Mus musculus. Briefly: Antiinflammatory activity in Foxp3-DTR expressing C57BL/6 autoimmune mouse model assessed as decrease in macrophages at 150 mg/kg after 8 days of Dtx treatment for 5 days. Format: functional, organism-based. The conditions noted are these: time 5.0 day. In short, it runs like this:
as §2

The subject of assay [10] is Mus musculus. As to the kind of experiment: Antiinflammatory activity in Foxp3-DTR expressing C57BL/6 autoimmune mouse model assessed as decrease in T-cells at 150 mg/kg after 8 days of Dtx treatment for 5 days. The note with it: time 5.0 day. It counts as functional, organism-based. In outline: as §2
The subject of assay [11] is CD4+ T cell. As to the kind of experiment: Anti-proliferative activity against TCR induced mouse CD4+ T cell.
Assay [12] relates to Mus musculus. As to the kind of experiment: Antiinflammatory activity in Foxp3-DTR expressing C57BL/6 autoimmune mouse model assessed as decrease in granulocytes at 150 mg/kg after 8 days of Dtx treatment for 5 days. The note with it: time 5.0 day. Format: functional, organism-based. In outline: as §2
Assay [13] concerns CD4+ T cell. As to the kind of experiment: Downregulation of Erk phosphorylation in TCR-triggered human CD4+ T cell at 10 uM by Western blotting analysis. Format: functional, cell-based. In short, it runs like this:
as §1

Assay [14] addresses T1, Histone-lysine N-methyltransferase EZH1 (Homo sapiens). As to the kind of experiment: Inhibition of Ezh1 in human CD4+ T cell by mass spectrometry analysis. It counts as cell-based.
For assay [15], the system named is Mus musculus. As to the kind of experiment: Protection against Foxp3-DTR expressing C57BL/6 autoimmune mouse model assessed as prevention of regulatory t cell depletion at 150 mg/kg after 8 days of Dtx treatment for 5 days. It counts as functional, organism-based. The conditions noted are these: time 5.0 day. In short, it runs like this: (§3)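 Foxp3-DTR mice were given DTx to deplete Treg cells, with 150 mg/kg inhibitor either at the same time or from day 8 onward. Splenic Foxp3+ Treg frequency was measured, spleen and lymph node size was photographed, and total lymphoid cells in lymph nodes were counted per mouse.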

In assay [16] the test system is CD4+ T cell. Briefly: Down-regulation of Erk phosphorylation in human CD4+ T cell upto 50 uM by Western blotting analysis. It counts as functional, cell-based. In short, it runs like this: as §1
Assay [17] concerns Mus musculus. Briefly: Protection against Foxp3-DTR expressing C57BL/6 autoimmune mouse model assessed as reversal of splenomegaly at 150 mg/kg after 8 days of Dtx treatment for 5 days. It counts as functional, organism-based. The note with it: time 5.0 day. In short, it runs like this: as §3
In assay [18] the test system is Mus musculus. Briefly: Protection activity against Foxp3-DTR expressing C57BL/6 autoimmune mouse model assessed as decrease in number of Ki67+ cells at 150 mg/kg after 8 days of Dtx treatment for 5 days. Format: functional, organism-based. The conditions noted are these: time 5.0 day. In outline: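 Foxp3-DTR mice were given DTx, and 150 mg/kg inhibitor was started on day 8 after DTx initiation. Ki67+ dividing CD19+ B, CD4+ and CD8+ T cells in lymph nodes were measured per mouse. Two experiments, n = 4–15, unpaired Student's t test.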

Active and inactive are the calls of the source. The rule behind the calls is not given here.

Histone-lysine N-methyltransferase EZH2 (Homo sapiens), sequence (Q15910 whole entry, looked up): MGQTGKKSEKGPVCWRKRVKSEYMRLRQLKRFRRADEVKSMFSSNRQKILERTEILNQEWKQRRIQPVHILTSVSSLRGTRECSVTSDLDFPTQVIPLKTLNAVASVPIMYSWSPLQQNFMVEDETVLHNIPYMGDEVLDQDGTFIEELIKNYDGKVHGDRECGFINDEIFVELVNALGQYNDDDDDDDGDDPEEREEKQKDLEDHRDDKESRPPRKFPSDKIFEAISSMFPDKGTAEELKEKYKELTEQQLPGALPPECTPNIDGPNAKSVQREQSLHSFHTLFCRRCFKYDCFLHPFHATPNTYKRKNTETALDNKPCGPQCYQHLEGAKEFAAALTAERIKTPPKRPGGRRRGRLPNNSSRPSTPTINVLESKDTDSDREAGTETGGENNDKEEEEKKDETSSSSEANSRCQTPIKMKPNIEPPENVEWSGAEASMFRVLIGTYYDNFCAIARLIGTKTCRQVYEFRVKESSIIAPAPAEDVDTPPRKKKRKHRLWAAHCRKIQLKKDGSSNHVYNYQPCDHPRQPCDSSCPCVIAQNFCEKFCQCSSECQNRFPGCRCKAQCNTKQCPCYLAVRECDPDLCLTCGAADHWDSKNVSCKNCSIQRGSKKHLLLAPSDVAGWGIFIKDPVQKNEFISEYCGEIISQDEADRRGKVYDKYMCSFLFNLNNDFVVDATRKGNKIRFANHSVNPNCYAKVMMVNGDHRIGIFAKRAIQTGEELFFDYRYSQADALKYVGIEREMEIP

For the molecule `CCCc1cc(C)n(C)c(=O)c1CN(C)C(=O)c1cc(-c2ccc(N3CCN(C(C)C)CC3)nc2)cc2c1cnn2C(C)C`, the outcome in the assay on CD4+ T cell [1] was inactive.

In the case of `CCCc1cc(C)[nH]c(=O)c1CNC(=O)c1cc(-c2ccc(N3CCN(C(C)C)CC3)nc2)cc2c1cnn2C(C)C`, the outcome in the assay on CD4+ T cell [2], in the assay on CD4+ T cell [1] and with CD4+ T cell [4] was Active. The inhibition result in assay [3] and in [5] was “Active” in each case.

On to `Cc1cc(C)c(CNC(=O)c2cc(-c3ccc(N4CCN(C)CC4)nc3)cc3c2c(C)cn3C(C)C)c(=O)[nH]1`, for which, in the assay with CD4+ T cell [6], the outcome was inactive. Also, the result with Mus musculus [7], in the assay on Mus musculus [9], in the assay on Mus musculus [10], with CD4+ T cell [11], in the assay on Mus musculus [12] and with CD4+ T cell [13] was Active. Moreover, the outcome with Mus musculus [15], in the assay on CD4+ T cell [16], in the assay on Mus musculus [17] and in the assay with Mus musculus [18] was Active. Besides, in [8], the IC50 was 0.633 µM. Besides, the inhibition result in [14] was “Active”.
